# STK33 inh: human STK33 kinase inhibition; inhibition, % at 10 µM; hit rate 0.073% among 320,000; purified STK33, MBP phosphorylation, ADP-Glo luminescence; AID 2661;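 active = inhibition at or above 25%, using the most active replicate where run in duplicate; inactive = inhibition below 25%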
# GSK3beta inhib: human GSK3beta kinase inhibition; GST-GSK3beta kinase, ADP-Glo luminescence, 60 min; active compounds read low; activity score (negative = inhibition), % at 10 µM; hit rate 0.038% among 300,000; AID 2097;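 active = more than half of replicate wells score below -50%, meaning over 50% inhibition versus plate controls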;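 also: 0% = median DMSO wells and -100% = median GW8510 positive control wells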
#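 Assay system: GST-fused GSK3beta enzyme, cell-free / Medium: Tris pH 7.5 buffer with MgCl2, DTT, BSA, heparin / Also added: peptide substrate plus 25 µM ATP (final) / Compound: 10 µM single point / Timing: kinase reaction with compound 60 min at room temperature / Detection: ADP-Glo luminescence / Benchmarks: DMSO neutral wells and GW8510 at 20 µM as positive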
# MEKK2mut PB1 HTS: signal of MEK5 binding to mutant human MEKK2 PB1 domain. bead flow cytometry, Alexa488-MEK5 binding to MEKK2 mutant. percent response, % at 10 µM. hit rate 0.35% among 290,000. AID 1530; in the data active = percent response above about 24%, passing the limit was not always enough
# MEKK3 PB1 HTS: modulators (inhibitors or enhancers) of MEK5 binding to human MEKK3 PB1 domain; binding response (% of control), % at 10 µM; hit rate 1.4% among 290,000; bead-based flow cytometry, Alexa488-MEK5 binding to MEKK3; actives lie on both sides; 0 = blocked by unlabeled MEK5, 100 = vehicle; AID 1529;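 active = binding response more than 3 SD above or below the average of its plate-row segment, actives on both sides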;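 also: Alexa488 bead fluorescence after subtracting the streptavidin-only scavenger bead signal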
# MEKK2wt PB1 HTS: raises or lowers MEK5 binding to wildtype human MEKK2 PB1 domain; binding response (% of control), % at 10 µM; bead flow cytometry, Alexa488-MEK5 binding to MEKK2 WT; actives lie on both sides; Q9Y2U5; hit rate 1.1% among 290,000; in the data active = binding response below about 67% or above about 130%
# GSK3A inh: blocks human GSK-3 alpha kinase | ADP-Glo luminescence, 60 min | inhibition, % at 10 µM | hit rate 0.1% among 320,000 | AID 2650;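 active = more than half of replicates show inhibition above 20%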;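 also: GST-tagged GSK-3 alpha with peptide substrate and 25 µM ATP; 0% = DMSO neutral wells and 100% = GW8510 positive control wells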
# Target sequence (P49840 whole entry, looked up): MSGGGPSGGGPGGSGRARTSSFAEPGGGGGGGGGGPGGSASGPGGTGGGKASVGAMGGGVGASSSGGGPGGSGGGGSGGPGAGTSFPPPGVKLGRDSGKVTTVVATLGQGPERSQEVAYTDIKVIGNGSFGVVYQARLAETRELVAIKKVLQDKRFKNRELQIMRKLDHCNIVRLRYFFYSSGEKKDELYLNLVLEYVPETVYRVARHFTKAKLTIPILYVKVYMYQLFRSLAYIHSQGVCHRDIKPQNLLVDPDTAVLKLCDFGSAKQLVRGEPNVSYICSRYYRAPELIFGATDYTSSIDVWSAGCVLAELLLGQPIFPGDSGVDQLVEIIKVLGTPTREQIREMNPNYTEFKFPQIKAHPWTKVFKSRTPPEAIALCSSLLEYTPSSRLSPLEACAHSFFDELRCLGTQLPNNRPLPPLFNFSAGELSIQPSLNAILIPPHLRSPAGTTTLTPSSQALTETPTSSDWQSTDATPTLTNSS
# MEKK2wt confirm: raises or lowers MEK5 binding to wildtype human MEKK2, retest; hit rate 2.4% among 5,900; binding response (% of control), % at 10 µM; bead flow cytometry, Alexa488-MEK5 binding to MEKK2 WT; actives lie on both sides; shares compounds with MEKK3 PB1 HTS; in the data active = binding response below about 16% or above about 210%; inactive = in between
# MEKK2mut confirm: signal of MEK5 binding to mutant human MEKK2, retest | shares compounds with MEKK3 PB1 HTS | hit rate 2% among 5,900 | percent response, % at 10 µM | bead flow cytometry, Alexa488-MEK5 binding to MEKK2 mutant; in the data active = percent response mostly above about 71%, no sharp cut-off; inactive = mostly below about 38%;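 also: higher means compound restores mutant binding toward wildtype level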
# MEKK3 confirm: confirmation of inhibitors of MEK5 binding to human MEKK3; shares compounds with MEKK3 PB1 HTS; bead flow cytometry, Alexa488-MEK5 binding to MEKK3; active compounds read low; binding response (% of control), % at 10 µM; hit rate 1.8% among 5,900;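 active = binding response below 72% of control, or above a set upper limit, though filed actives all read lower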;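 also: 100% = DMSO only wells and 0% = binding blocked by excess unlabeled MEK5; lower values mean stronger disruption of MEK5 binding to MEKK3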
# * = called active by the depositor; x = no result shown; [ ] = dose if it differs, or a comment. Sampled rows, rich in hits. Any-hit rate of the full collection: about 2.1%.
SMILES,STK33 inh,GSK3beta inhib,MEKK2mut PB1 HTS,MEKK3 PB1 HTS,MEKK2wt PB1 HTS,GSK3A inh,MEKK2wt confirm,MEKK2mut confirm,MEKK3 confirm
CN(C(=O)c1ccc(C#N)cc1)c1nnc(-c2cnccn2)s1,-1.1,0.9,16.0,119.0,109.0,0.5,x,x,x
CCCCCOc1ccc(NC(=O)C(=O)NCC2CCCN2CC)cc1 (stereo not given),-0.3,-1.3,12.0,100.0,116.0,-3.7,x,x,x
CCOC(=O)N1CCN(C(=O)c2cc3c(s2)-c2ccc(Cl)cc2S(=O)(=O)C3)CC1,-0.2,-1.5,6.0,106.0,109.0,-1.4,x,x,x
COc1ccc(CN2CC(C(=O)NCCCN3CCCCCC3)CC2=O)cc1 (stereo not given),-0.3,1.5,19.0,103.0,137.0*,0.7,119.0,37.0,104.0
CC#CCN1c2ccccc2[C@]23C[C@@H](C(=O)OC)N(C(=O)c4ccco4)C2=NC(C(=O)OC)=C(C(=O)OC)[C@H]13,0.7,-1.9,3.0,126.0,151.0*,0.6,95.0,-4.0,92.0
O=C(CSc1nc(O)c(Cc2ccccc2)c(=O)[nH]1)N1CCOCC1,-1.3,2.6,31.0,131.0*,118.0,-4.3,98.0,2.0,99.0
CC1CC2(C)Oc3ccccc3CC2C(C)C1CNCCCN(C)C (stereo not given),2.9,3.6,21.0,103.0,139.0*,5.0,113.0,4.0,95.0
C/C(=N\NC(=O)CNC(=O)C(c1ccccc1)c1ccccc1)c1ccc(C(C)(C)C)cc1,0.4,-2.3,1.0,162.0*,108.0,-0.8,106.0,-1.0,98.0
c1ccc(COc2ccc(CNCc3cccs3)cc2)cc1,-0.9,-4.6,6.0,108.0,121.0,-2.4,x,x,x
COc1cc(S(=O)(=O)NCCCn2ccnc2)ccc1Cl,-0.2,1.5,2.0,103.0,104.0,1.5,x,x,x
Cc1csc(SCC(=O)Nc2sccc2C(N)=O)n1,-0.6,-3.9,-16.0,2.0*[inhibitor],1.0*[inhibitor],-1.2,95.0,-3.0,101.0
CN(CC(=O)Nc1ccc2c(c1)OCCO2)S(=O)(=O)c1ccc(F)cc1,-3.2,2.4,0.0,102.0,98.0,-1.2,x,x,x
COc1ccc2cc1Oc1ccc(cc1)C[C@H]1c3c(cc(OC)c4c3Oc3c(ccc5c3[C@H](C2)N(C)CC5)O4)CCN1C,-0.2,x,x,x,x,-6.3,x,x,x
Cn1c(=O)n(C)c2cc(S(=O)(=O)Nc3cc(Cl)ccc3O)ccc21,-0.5,0.5,-2.0,90.0,91.0,-1.3,x,x,x
CC1CCN(C(=O)CSc2ccc(-c3ccccc3)nn2)CC1,0.4,2.0,9.0,104.0,112.0,-3.2,x,x,x
O=C(CSc1ccc(-c2nc3ccccc3[nH]2)cn1)Nc1ccc(S(=O)(=O)N2CCCC2)cc1,-1.6,0.4,-2.0,97.0,107.0,1.9,x,x,x
O=C(Nc1ccccc1-c1ccccc1)c1cccc(C(F)(F)F)c1,-0.5,-3.2,2.0,94.0,93.0,-1.7,x,x,x
CCN(CC)CCn1c(SCC(=O)Nc2cccc(OC)c2)nc2c(sc3ccccc32)c1=O,-1.0,0.5,2.0,107.0,174.0*,-3.1,163.0,34.0,106.0
C#CCOCCOCCOCCNc1nc(N2CCN(C(=O)[C@H]([C@@H](C)CC)n3cc([C@@H](N)CO)nn3)CC2)nc(N2CCN(C(=O)[C@H]([C@@H](C)CC)n3cc([C@@H](N)CC(C)C)nn3)CC2)n1,-1.2,1.6,27.0,112.0,139.0*,-3.3,115.0,6.0,101.0
COc1cc(NS(=O)(=O)c2ccc(-c3ccc(=O)[nH]n3)o2)cc(OC)c1OC,-0.2,0.7,2.0,102.0,102.0,-1.0,x,x,x
CCCCCCCCCCCCCCCC[n+]1cccc(C(=O)N(CC)CC)c1,-1.5,-2.2,9.0,76.0,126.0,24.3,x,x,x
COc1ccc(/C=N/N=C2\SCC(=O)N2c2c(C)n(C)n(-c3ccccc3)c2=O)cc1OC,-1.0,2.0,4.0,146.0*,108.0,-3.9,102.0,2.0,104.0
O=c1[nH]c(=S)[nH]c2c1C(c1cc([N+](=O)[O-])c(N3CCOCC3)cc1N1CCOCC1)O2 (stereo not given),0.2,1.0,5.0,142.0*,125.0,-0.5,96.0,-2.0,99.0
CC1CCCCC12NC(=O)N(CC(=O)NCc1ccco1)C2=O (stereo not given),-1.1,x,x,x,x,-3.9,x,x,x
CCC1=NC(c2ccc(OC)cc2)N(O)C1(C)C (stereo not given),-0.9,-0.3,-13.0,80.0*[inhibitor],93.0,-0.2,97.0,10.0,99.0
SMILES,STK33 inh,GSK3beta inhib,MEKK2mut PB1 HTS,MEKK3 PB1 HTS,MEKK2wt PB1 HTS,GSK3A inh,MEKK2wt confirm,MEKK2mut confirm,MEKK3 confirm
CCCCn1c(-c2ccc(Cl)c(Cl)c2)nc2cc3[nH]c(=O)c(C(C)C)nc3cc21,-1.0,3.7,0.0,97.0,83.0,-1.1,x,x,x
CCn1c(SCC(=O)N/N=C/c2ccc(O)c(OC)c2)nc2ccccc21,-0.8,-5.2,1.0,163.0*,112.0,6.6,97.0,0.0,96.0
CCOC(=O)CN1C=C(c2ccc3ccccc3n2)C(C[N+](=O)[O-])c2ccccc21 (stereo not given),0.7,-3.3,82.0*,103.0,67.0*,4.6,102.0,-10.0,96.0
COc1cc(CNC2CCCCCC2)cc(OC)c1OC,0.0,1.5,6.0,100.0,107.0,-2.6,x,x,x
COC(=O)c1c(NC(=O)c2cccnc2)sc(C(=O)N(C)C)c1C,-0.8,-2.1,1.0,162.0*,109.0,-0.1,107.0,3.0,106.0
Cc1ccc(Nc2c(N)c(=O)oc3ccccc23)cc1,1.5,4.3,4.0,0.0*[inhibitor],0.0*[inhibitor],-0.6,101.0,2.0,98.0
Cc1onc(-c2c(F)cccc2Cl)c1C(=O)N1CCCCC1,-1.2,1.0,2.0,101.0,105.0,0.1,x,x,x
COc1cc(CNC2CCCC2)cc(Cl)c1OCc1ccccc1Cl,1.0,1.3,46.0,109.0,207.0*,x,141.0,23.0,109.0
Cc1ccc2[nH]c(=O)c(COC(=O)C3CCCCC3)cc2c1,-1.3,-3.0,21.0,129.0*,119.0,x,97.0,-18.0,96.0

# Screens (PubChem)
